# ABHD4 inh – inhibitors of mouse ABHD4. 370,000 compounds, 0.54% hits. purified mABHD4, FP-Rh probe fluorescence polarization. inhibition, % at 8.92 µM. Q8VD66;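 active = inhibition exceeding the mean over every tested compound plus 3 SD, cut at about 30% in these data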;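 also: 0% = plate median of compound wells and 100% = S159A mutant with DMSO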
# Target sequence (Q8VD66 whole entry, looked up): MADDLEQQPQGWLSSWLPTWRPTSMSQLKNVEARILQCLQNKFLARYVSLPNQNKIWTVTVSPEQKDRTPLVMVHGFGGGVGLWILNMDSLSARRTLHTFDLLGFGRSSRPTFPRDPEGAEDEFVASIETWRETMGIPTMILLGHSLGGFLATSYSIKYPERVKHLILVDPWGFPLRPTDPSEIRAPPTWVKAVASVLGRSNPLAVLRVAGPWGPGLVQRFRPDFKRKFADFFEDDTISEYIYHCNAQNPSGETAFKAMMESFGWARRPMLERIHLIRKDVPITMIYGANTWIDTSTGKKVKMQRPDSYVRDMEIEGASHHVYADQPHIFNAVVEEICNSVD
#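 Test system: mouse ABHD4 enzyme, wild type. Reagent: FP-Rh fluorescent activity-based probe, added after compound pre-incubation. Timing: pre-incubation 45 min, probe exposure 60 min, at 25 °C. Technique: FP readout, ex 525 nm / em 598 nm. Benchmarks: high control S159A mutant with DMSO, low control median of compound wells.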
# TCR-CD3 inh – inhibitors of human TCR-CD3 interaction; TAMRA-labeled TCR probe fluorescence, biochemical; inhibition, % at 9.4 µM; 360,000 compounds, 0.37% hits; AID 651800;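 also: recombinant mutant TCR 2C K166C tagged with TAMRA read by polarization; 0% = receptor in buffer alone and 100% = receptor with positive control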
# rCAG binder – binds r(CAG) RNA repeats. r(CAG) RNA repeat, TO-PRO-1 dye displacement fluorescence. inhibition, % at 3 µM. 370,000 compounds, 1.3% hits. AID 651821;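 active = inhibition above the plate cutoff, the mean of all test compounds on that plate plus 3 SD, cut at about 35% in these data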;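 also: 0% = DMSO alone and 100% = 100 µM mitoxantrone as full dye displacement; higher means more dye released from RNA so lower well fluorescence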
# SIAE inh – inhibitors of human sialic acid acetylesterase SIAE | Q9HAT2 | SIAE FP-Rh probe binding, fluorescence polarization | inhibition, % at 9.66 µM | 370,000 compounds, 0.69% hits;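 active = inhibition above a cutoff: mean of compounds within the control limits plus 3 SD of those, cut at about 17% in these data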;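 also: 0% = plate median of compound wells and 100% = probe without SIAE protein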
# PRMT1 inh – inhibitors of human PRMT1 | recombinant PRMT1, activity-based probe fluorescence polarization | inhibition, % at 2.79 µM | Q99873 | 370,000 compounds, 1.3% hits;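 active = inhibition above about 21% made by adding two undisclosed values, limit read from the data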
# BSA TAMRA ctr – BSA probe counter-screen for TCR-CD3 inhibitors; shares compounds with TCR-CD3 inh; TAMRA-labeled BSA probe fluorescence counterscreen; inhibition, % at 9.4 µM; 1,200 compounds, 10% hits; in the data active = inhibition above about 23%;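 also: 0% = buffer low control and 100% = reference high control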
# TCR-CD3 inh conf – TCR-CD3 interaction inhibition, confirmation; shares compounds with TCR-CD3 inh; TAMRA-labeled TCR probe fluorescence binding assay; inhibition, % at 9.4 µM; 1,200 compounds, 48% hits; AID 652036
# The depositor's hits bear a star; / = no result shown. An excerpt weighted towards active compounds, which were near 3.3% of everything screened. Rule as the data show it, unless noted: active = inhibition above about 19%; inactive = the rest.
SMILES,ABHD4 inh,TCR-CD3 inh,rCAG binder,SIAE inh,PRMT1 inh,BSA TAMRA ctr,TCR-CD3 inh conf
Cc1ccccc1NS(=O)(=O)c1ccc(C(=O)NCC2(N3CCOCC3)CCCCC2)cc1,0,27*,3,-5,-6,5,7
CC(C)C[C@H](NC(C)(C)C(=O)NC1CCCCC1)C(=O)NCC(c1ccccc1)c1ccccc1,-1,/,/,3,-3,/,/
CCOC(=O)NC[C@@]1(C(=O)OC)CC(=O)N(Cc2ccc(Cl)cc2)[C@@H]1c1ccc(OC)cc1,0,/,0,5,-4,/,/
Cc1cc(NC(=O)CCc2ccc(-c3ccccc3)o2)no1,8,-2,4,-1,11,/,/
CCN(CC)c1ccc(C=Nn2c(C)nnc2C)cc1,-5,/,3,2,-6,/,/
O=C(NNC(=O)c1ccccc1O)c1ccc(Cl)c(S(=O)(=O)N2CCCCC2)c1,13,27*,19,8,1,-10,20*
O=C(Nc1nnc([C@H]2C[C@H](O)[C@@H](CO)O2)s1)c1cccc(Oc2ccccc2)c1,4,21*,6,3,1,-1,5
CCN1CCN(C(=O)C2CCN(S(=O)(=O)c3ccc(Br)cc3)CC2)CC1,-4,19*,-2,-11,2,3,-3
COc1ccc(C(=O)Nc2nnc(CC(=O)N/N=C/c3ccc(O)cc3O)s2)cc1,-3,23*,7,10,7,-6,35*
Cc1cc(-c2cc(NC(=O)Cc3c(C)[nH]c4ccccc34)ccc2Nc2cccnc2)ccc1F,20,-6,15,7,6,/,/
COc1ccccc1OCc1ccc(C(=O)Nc2ccncc2)o1,-4,32*,7,-5,-2,3,1
Cc1c(C(=O)Nc2ccc(F)cc2)cn2c(nc3ccccc32)c1C#N,2,2,1,-6,-3,/,/
O=C(NC(=O)c1ccccc1F)OCc1ccc(Cl)cc1Cl,-18,28*,-1,-1,-2,-1,3
Nc1c(C=C2C=CC(=O)C=C2)c(=O)nc2sc(CC(=O)N3CCOCC3)nn12,-1,-2,18,-5,-2,/,/
N#CCC(=O)Nc1ccc(C(=O)NCCC(c2ccccc2)c2ccccc2)cc1,3,21*,20,-33,-4,3,4
COc1ccc(-c2csc(NC(=O)c3ccccc3F)n2)cc1,-17,-1,2,-2,-4,/,/
O=C(Nc1nnc([C@@H]2C[C@H](O)[C@@H](CO)O2)s1)c1cccc(Oc2ccccc2)c1,1,-6,1,5,0,/,/
COc1ccc(O)c(/C=N/n2c(-c3ccco3)csc2=Nc2cccnc2)c1,18,-1,3,10,4,/,/
CCC1CCCCN1c1nc(-c2ccncc2)nc2ccccc12 (stereo unspecified),-15,44*,-6,-8,-3,1,-3
COc1ccc([C@H]2OC(=O)C[C@@H]2C(=O)N2CCCCC2)cc1OC,5,/,0,0,-1,/,/
O=C(Nc1nnc(-c2cccs2)o1)c1cc(-c2ccccc2)nc2ccccc12,-19,-6,44*,-9,-3,/,/
CC(C)[C@H](N)C(=O)N[C@@H](Cc1ccccc1)C(=O)N1CCC2CCN(S(=O)(=O)c3ccccc3)CC21 (stereo partly specified),5,/,4,2,3,/,/
C[C@H]1[C@@H](OC(=O)NCc2ccc(C(F)(F)F)cc2)CC[C@@]23CCCN2C(=O)CCC[C@@H]13,-3,/,/,-6,-1,/,/
O=c1c2c(-c3ccc(Cl)cc3)csc2ncn1/N=C/c1cccc([N+](=O)[O-])c1O,7,30*,9,7,2,-11,29*
O=[N+]([O-])c1ccc2c(c1)CCCO[C@]21O[C@H](CCO)C[C@H](O)[C@H]1O,2,3,4,-2,0,/,/
SMILES,ABHD4 inh,TCR-CD3 inh,rCAG binder,SIAE inh,PRMT1 inh,BSA TAMRA ctr,TCR-CD3 inh conf
O=C(N/N=C/c1cc([N+](=O)[O-])ccc1O)c1ccc(COc2ccc3c(c2)CCC3)o1,8,45*,14,13,5,-6,17
Cc1cc2c(nc1C)CCCN2Cc1ccccn1,18,39*,4,12,19,39*,34*
Oc1cccc(NC(=S)Nc2ccc(SC(F)F)cc2)c1,-16,-6,15,6,10,/,/
OC[C@@H]1CN(Cc2ccc3c(c2)OCO3)C[C@H](n2cnc3c(NC4CC4)ncnc32)O1,-2,7,0,-2,-7,/,/
O=C(O)Cn1c2ccccc2c2ccccc21,2,1,-2,10,-3,/,/
O=C(CSc1ccccc1)NNC(=O)c1ccccc1O,9,19*,2,9,3,-10,26*
COc1ccc(NC(=O)c2cc(-c3sc(NC(=O)c4ccccc4)nc3C)n(Cc3ccccc3)n2)cc1,-7,8,10,-39,0,/,/
O=C(CSc1nnc(-c2ccccc2)n1Cc1ccccc1)NNC(=O)c1ccccc1O,14,58*,11,3,3,-1,54*
CSc1nc(C)c(C(=O)Nc2ccccc2)c(-c2ccco2)c1C#N,-8,0,6,-7,0,/,/
c1ccc(-c2ccnc3nc(N4CCN(c5ccccc5)CC4)nn23)cc1,1,8,-7,-4,-1,/,/
CC1NC(=S)N(Cc2ccccc2)C1=O (stereo unspecified),1,22*,1,4,-1,1,16
C=CCn1c(=NC(=O)c2ccc(S(=O)(=O)N3CCc4ccccc4C3)cc2)sc2cc(S(N)(=O)=O)ccc21,-38,31*,27,-61,1,13,31*
C/C(=N/NC(=O)c1cc2ccccc2cc1O)C1C(=O)c2ccccc2C1=O,49*,45*,100*,21*,4,1,68*
CC1(C)CC2CC(C)(CN2S(=O)(=O)c2ccc(C(=O)Nc3ccc(S(=O)(=O)N4CCOCC4)cc3)cc2)C1 (stereo unspecified),-48,41*,21,-111,1,23*,56*
O=C(c1ccccc1)c1ccc2nc(-c3ccc(NC(=O)c4ccccc4Br)cc3)[nH]c2c1,-88,34*,16,-110,-2,12,12
COc1ccccc1CNC(=O)NCCCN1CCN(c2ccc(F)cc2)CC1,3,/,2,3,1,/,/
O=C(NNC(=O)C1CCN(S(=O)(=O)c2ccccc2)CC1)c1ccccc1O,11,47*,5,4,2,6,40*

# Bioassay records from PubChem.
